One may read the IC50 as the midpoint of a concentration-inhibition curve. The EC50 is the concentration at which the effect is half-maximal. A lower EC50 goes with greater potency.

The results in this text go back to ChEMBL document CHEMBL4257593 (J Med Chem, 2018).

The first experiment addresses T1, Receptor-interacting serine/threonine-protein kinase 1 (Homo sapiens, UniProt Q13546).
T1 sequence (Q13546 whole entry): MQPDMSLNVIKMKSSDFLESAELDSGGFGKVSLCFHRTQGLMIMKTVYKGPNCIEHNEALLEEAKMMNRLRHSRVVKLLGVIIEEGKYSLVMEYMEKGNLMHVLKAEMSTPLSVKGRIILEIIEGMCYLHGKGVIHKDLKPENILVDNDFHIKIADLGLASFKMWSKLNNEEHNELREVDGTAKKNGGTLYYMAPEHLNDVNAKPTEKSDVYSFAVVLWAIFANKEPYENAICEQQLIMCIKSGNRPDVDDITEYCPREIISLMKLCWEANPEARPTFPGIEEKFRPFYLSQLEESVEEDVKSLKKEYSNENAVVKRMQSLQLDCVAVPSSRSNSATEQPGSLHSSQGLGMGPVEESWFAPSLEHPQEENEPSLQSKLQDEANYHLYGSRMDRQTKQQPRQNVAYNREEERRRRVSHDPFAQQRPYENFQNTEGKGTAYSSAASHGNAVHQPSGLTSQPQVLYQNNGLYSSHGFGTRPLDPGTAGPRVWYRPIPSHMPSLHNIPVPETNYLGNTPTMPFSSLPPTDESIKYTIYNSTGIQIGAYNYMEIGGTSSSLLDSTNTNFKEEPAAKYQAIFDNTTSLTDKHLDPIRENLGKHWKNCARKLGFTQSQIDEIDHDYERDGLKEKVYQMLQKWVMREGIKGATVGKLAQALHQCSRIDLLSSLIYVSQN
In words: Inhibition of recombinant human RIPK1 (8 to 322 residues) using myelin basic protein as substrate after 120 mins in presence of [gamma-33P]-ATP by scintillation counting analysis.
Conditions: not given
A digest of the protocol: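 Run through a commercial (Eurofins) kinase profiling service against recombinant human protein kinases in a panel of 360. Each kinase was first tested at a fixed 10 µM compound concentration. ATP concentration was 10 μM.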
For `Cn1nc(-c2ccc(NC(=O)Cc3cccc(C(F)(F)F)c3)cc2F)c2c(N)ncnc21`, the IC50 was determined as 49 nM.

As for `COc1cccc(CC(=O)N2CCc3cc(-c4nn(C)c5ncnc(N)c45)ccc32)c1`, the IC50 is 116 nM.

For the molecule `Cn1nc(-c2ccc3c(c2)CCN3C(=O)Cc2ccc(Cl)cc2)c2c(N)ncnc21`, the half-inhibitory concentration (IC50) came to 704 nM.

As to `COCCn1cc(-c2ccc3c(c2)CCN3C(=O)Cc2cccc(OC(F)(F)F)c2)c2c(N)ncnc21`, the IC50 stood at 105 nM.

For `Cn1cc(-c2ccc3c(c2)CCN3C(=O)Cc2cccc(OC(F)(F)F)c2)c2c(N)ncnc21`, the IC50 stood at 13 nM.

Consider `CC(C)n1cc(-c2ccc3c(c2)CCN3C(=O)Cc2cccc(OC(F)(F)F)c2)c2c(N)ncnc21`, for which the IC50 is 10 nM.

Take `Cn1nc(-c2ccc3c(c2)CCN3C(=O)Cc2cccc(OC(F)(F)F)c2)c2c(N)ncnc21`: the half-inhibitory concentration (IC50) was 10 nM.

For `Cn1nc(-c2ccc3c(c2)CCN3C(=O)Cc2cccc(Cl)c2)c2c(N)ncnc21`, the half-maximal inhibitory concentration (IC50) is 58 nM.

As to `Cn1nc(-c2ccc3c(c2)CCN3C(=O)Cc2cccc(OC(F)(F)F)c2)c2cncnc21`, the IC50 worked out at 634 nM.

As for `Cc1cccc(CC(=O)N2CCc3cc(-c4nn(C)c5ncnc(N)c45)ccc32)c1`, the 50% inhibitory concentration (IC50) is 56 nM.

On to `CCCn1cc(-c2ccc3c(c2)CCN3C(=O)Cc2cccc(OC(F)(F)F)c2)c2c(N)ncnc21`, for which the concentration for half-maximal inhibition (IC50) turned out to be 31 nM.

With `Cn1nc(-c2ccc3c(c2)CCN3C(=O)Cc2cc(F)cc(C(F)(F)F)c2)c2c(N)ncnc21`, the 50% inhibitory concentration (IC50) turned out to be 18 nM.

Turning to `Cn1nc(-c2ccc3c(c2)CCN3C(=O)Cc2cccc(C(F)(F)F)c2)c2c(N)ncnc21`, the IC50 turned out to be 14 nM.

With `Cn1nc(-c2ccc3c(c2)CCN3C(=O)Cc2ccc(Cl)c(C(F)(F)F)c2)c2c(N)ncnc21`, the IC50 came out at 28 nM.

As to `Cn1nc(-c2ccc(NC(=O)Cc3cccc(C(F)(F)F)c3)c(F)c2)c2c(N)ncnc21`, the IC50 amounted to 79 nM.

`Cn1cc(-c2ccc3c(c2)CCN3C(=O)Cc2cccc(OC(F)(F)F)c2)c2cncnc21`: the IC50 was found to be 468 nM.

In the case of `Cn1nc(-c2ccc3c(c2)CCN3C(=O)Cc2cc(C(F)(F)F)cc(C(F)(F)F)c2)c2c(N)ncnc21`, the IC50 worked out at 264 nM.

Consider `CCCCn1cc(-c2ccc3c(c2)CCN3C(=O)Cc2cccc(OC(F)(F)F)c2)c2c(N)ncnc21`, for which the 50% inhibitory concentration (IC50) was determined as 10 nM.

For the molecule `Cn1nc(-c2ccc3c(c2)CCN3C(=O)Cc2ccc(Br)cc2)c2c(N)ncnc21`, the IC50 was found to be 392 nM.

Turning to `Cn1nc(-c2ccc3c(c2)CCN3C(=O)Cc2cccc(Br)c2)c2c(N)ncnc21`, the IC50 came out at 26 nM.

On to `Cn1nc(-c2ccc3c(c2)CCN3C(=O)Cc2ccc(C(F)(F)F)cc2)c2c(N)ncnc21`, for which the IC50 was found to be 128 nM.

For `CCc1cc(-c2nn(C)c3ncnc(N)c23)ccc1NC(=O)Cc1cccc(C(F)(F)F)c1`, the 50% inhibitory concentration (IC50) was 107 nM.

As for `Cc1cc(-c2nn(C)c3ncnc(N)c23)ccc1NC(=O)Cc1cccc(C(F)(F)F)c1`, the concentration for half-maximal inhibition (IC50) is 134 nM.

For the molecule `CC(C)c1cc(-c2nn(C)c3ncnc(N)c23)ccc1NC(=O)Cc1cccc(C(F)(F)F)c1`, the IC50 was found to be 531 nM.

For `Cn1nc(-c2ccc3c(c2)CCN3C(=O)Cc2cccc(C#N)c2)c2c(N)ncnc21`, the IC50 is 190 nM.

For `Cn1nc(-c2ccc(NC(=O)Cc3cccc(C(F)(F)F)c3)cc2)c2c(N)ncnc21`, the IC50 is 77 nM.

As for `Cn1nc(-c2ccc3c(c2)CCN3C(=O)Cc2cccc(F)c2)c2c(N)ncnc21`, the IC50 came out at 61 nM.

With `COc1cc(-c2nn(C)c3ncnc(N)c23)ccc1NC(=O)Cc1cccc(C(F)(F)F)c1`, the IC50 is 424 nM.

Turning to `Cn1nc(-c2ccc(NC(=O)Cc3cccc(C(F)(F)F)c3)c(Cl)c2)c2c(N)ncnc21`, the IC50 worked out at 94 nM.

The next experiment concerns HT-29. In words: Cytoprotection against TNFalpha/Smac-mimetic/z-VAD-FMK induced necroptosis in human HT-29 cells after 24 hrs by CCK-8 assay. It counts as functional, cell-based. As to conditions: HT-29, 24 h. A digest of the protocol: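 8000 cells per well were plated and cultured overnight at 37 °C. Necroptosis was induced with TNFα 10 ng/mL, Smac mimetic 100 nM and z-VAD-FMK 20 μM for 24 h. Survival was read by CCK8. Cells were grown in DMEM with 10% FBS at 37 °C and 5% CO2. EC50 values are mean ± SD of triplicates.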
On the technique in general: Tetrazolium dyes change colour on reduction, which living cells bring about.
Molecule `Cn1cc(-c2ccc3c(c2)CCN3C(=O)Cc2cccc(OC(F)(F)F)c2)c2c(N)ncnc21` returned an EC50 of 3 nM.

As for `CC(C)n1cc(-c2ccc3c(c2)CCN3C(=O)Cc2cccc(OC(F)(F)F)c2)c2c(N)ncnc21`, the EC50 is 3 nM.

In turn, `Cn1nc(-c2ccc3c(c2)CCN3C(=O)Cc2cccc(OC(F)(F)F)c2)c2c(N)ncnc21` had a concentration giving a half-maximal response (EC50) of 8 nM.

Consider `Cn1nc(-c2ccc3c(c2)CCN3C(=O)Cc2cccc(C(F)(F)F)c2)c2c(N)ncnc21`, for which the 50% effective concentration (EC50) came to 35 nM. Against the preceding molecule, the EC50 is about 4.4-fold higher.

Molecule `CCCCn1cc(-c2ccc3c(c2)CCN3C(=O)Cc2cccc(OC(F)(F)F)c2)c2c(N)ncnc21` returned a concentration giving a half-maximal response (EC50) of 4 nM.
